Results on 13 molecules are retold here after ChEMBL document CHEMBL3227924, “Pharmacologically active sulfoximides: 5-hexyl-7-)S-methylsulfonimidoly) xanthone-2-carboxylic acid, a potent antiallergic agent” (1979).

Activity calls are given as the source filed them. The rule behind the calls is not given here.

What all share (assay type): functional
For assay [1], the system named is Rattus norvegicus. Kind of assay: Antiallergic activity in iv dosed ovalbumin-sensitized CFHB rat assessed as inhibition of passive cutaneous anaphylaxis after 30 mins by Evans blue staining. Particulars: 0.5 h. Put shortly: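 Rats passively sensitized with 0.1 mL of 1:25 donor anti-ovalbumen serum (IgE plus IgG) at four dorsal sites, then challenged iv 72 h later with ovalbumen 1 mg plus 1% Evans blue (0.5 mL). Compound in Tris buffer/saline given iv 30 s before challenge at ≥3 doses, ≥7 rats per group. Blue spots scored 0–4 at 30 min. ED50 read from the dose–response curve of % inhibition versus controls.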

The subject of assay [2] is Rattus norvegicus. The experiment in a line: Antiallergic activity in po dosed ovalbumin-sensitized CFHB rat assessed as inhibition of passive cutaneous anaphylaxis after 30 mins by Evans blue staining.
Assay [3] relates to Rattus norvegicus. Kind of assay: Antiallergic activity in ovalbumin-sensitized CFHB rat assessed as inhibition of passive cutaneous anaphylaxis at 10 mg/kg, iv after 30 mins by Evans blue staining. Put shortly:
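Sensitized with diluted (1:25) donor serum at four back sites. Challenge came 72 h later, iv, with ovalbumen 1 mg and 1% Evans blue 0.5 mL. Compound dissolved in Tris buffer, diluted in saline, and injected iv 30 s pre-challenge. Groups had at least seven rats, with matched controls. Skin spots were scored 0–4 for severity and area after 30 min. % inhibition came from the test versus control score difference.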

In the case of `CCCCCCc1cc(S(C)(=O)=NC(N)=O)cc2c(=O)c3cc(C(=O)O)ccc3oc12` (stereo not drawn), in the assay on Rattus norvegicus [1], the ED50 (as a rule, the dose that gives a 50% effect, or the effect in half of the subjects) was found to be 0.009 mg/kg.

On to `CS(=N)(=O)c1ccc2oc3ccc(C(=O)O)cc3c(=O)c2c1` (stereo not drawn), for which the median effective dose (ED50) was 0.033 mg/kg with Rattus norvegicus [1] and 2.72 mg/kg with Rattus norvegicus [2] (0.5 h).

In the case of `O=C([O-])c1cc(=O)c2c(OCC(O)COc3cccc4oc(C(=O)[O-])cc(=O)c34)cccc2o1.[Na+].[Na+]` [CROMOLYN SODIUM], in the assay with Rattus norvegicus [1], the ED50 is 1.21 mg/kg. The ED50 entry in the assay on Rattus norvegicus [2] was “inactive”.

For `CS(=N)(=O)c1ccc2oc3ccccc3c(=O)c2c1` (stereo not drawn), the inhibition result in the assay on Rattus norvegicus [3] was “inactive”.

Regarding `Cc1ccc(S(=O)(=O)/N=S(\C)c2ccc3oc4ccc(C(=O)O)cc4c(=O)c3c2)cc1` (stereo not drawn), the ED50 with Rattus norvegicus [1] was determined as 0.43 mg/kg.

`CCCCCCc1cc(S(C)(=N)=O)cc2c(=O)c3cc(C(=O)O)ccc3oc12` (stereo not drawn) [SUDEXANOX]: the ED50 in the assay on Rattus norvegicus [1] came to 0.005 mg/kg; in the assay on Rattus norvegicus [2] (0.5 h), 0.19 mg/kg.

In the case of `CCOC(=O)C1=CN=S(=O)(c2ccc3oc4ccc(C(=O)O)cc4c(=O)c3c2)C=C1O` (stereo not drawn), the inhibition result in the assay with Rattus norvegicus [3] was “inactive”.

Turning to `Cc1ccc(S(=O)(=O)N=S(C)(=O)c2ccc3oc4ccc(C(=O)O)cc4c(=O)c3c2)cc1` (stereo not drawn), the ED50 in the assay with Rattus norvegicus [1] was 3.93 mg/kg.

`CCOC(=O)N=S(C)(=O)c1ccc2oc3ccc(C(=O)O)cc3c(=O)c2c1` (stereo not drawn): the inhibition in vivo – broadly, the drop in the measured response relative to a control, in per cent – at 10 mg/kg in the assay on Rattus norvegicus [3] (0.5 h) was determined as 89%.

On to `CS(=O)(=NC(N)=O)c1ccc2oc3ccc(C(=O)O)cc3c(=O)c2c1` (stereo not drawn), for which the median effective dose (ED50) in the assay on Rattus norvegicus [1] stood at 0.11 mg/kg; with Rattus norvegicus [2] (0.5 h), 8.6 mg/kg.

Take `CS(=O)(=NC(=O)c1ccccc1)c1ccc2oc3ccc(C(=O)O)cc3c(=O)c2c1` (stereo not drawn): the ED50 in the assay on Rattus norvegicus [1] was determined as 0.68 mg/kg.

Take `CC(=O)N=S(C)(=O)c1ccc2oc3ccc(C(=O)O)cc3c(=O)c2c1` (stereo not drawn): the ED50 in the assay with Rattus norvegicus [1] was 0.065 mg/kg.

For the molecule `CCCCCOc1cc(S(C)(=N)=O)cc2c(=O)c3cc(C(=O)O)ccc3oc12` (stereo not drawn), the ED50 in the assay with Rattus norvegicus [1] came to 0.005 mg/kg; with Rattus norvegicus [2] (0.5 h), 1.62 mg/kg.
